{"source": "paper PMC3268052", "about": "(Journal of Molecular Biology, 2011)", "molecules": {"B1": {"name": "PKR (protein)", "chain": "AGDLSAGFFMEELNTYRQKQGVVLKYQELPNSGPPHDRRFTFQVIIDGREFPEGEGRSKKEAKNAAAKLAVEILNKEKKAVSPLLLTTTNSSEGLSMGNYIGLINRIAQKKRLTVNYEQCASGVHGPEGFHYKCKMGQKEYSIGTGSTKQEAKQLAAKLAYLQILSEETSVKSDYLSSGSFATTCESQSNSLVTSTLASESSSEGDFSADTSEINSNSDSLNSSSLLMNGLRNNQRKAKRSLAPRFDLPDMKETKYTVDKRFGMDFKEIELIGSGGFGQVFKAKHRIDGKTYVIKRVKYNNEKAEREVKALAKLDHVNIVHYNGCWDGFDYDPETSDDSLESSDYDPENSKNSSRSKTKCLFIQMEFCDKGTLEQWIEKRRGEKLDKVLALELFEQITKGVDYIHSKKLIHRDLKPSNIFLVDTKQVKIGDFGLVTSLKNDGKRTRSKGTLRYMSPEQISSQDYGKEVDLYALGLILAELLHVCDTAFETSKFFTDLRDGIISDIFDKKEKTLLQKLLSKKPEDRPNTSEILRTLTVWKKSPEKNERHTC"}}, "key": {"[1]": {"molecular_target": "T1, PKR (Homo sapiens, UniProt P19525)", "T1 sequence (P19525 whole entry)": "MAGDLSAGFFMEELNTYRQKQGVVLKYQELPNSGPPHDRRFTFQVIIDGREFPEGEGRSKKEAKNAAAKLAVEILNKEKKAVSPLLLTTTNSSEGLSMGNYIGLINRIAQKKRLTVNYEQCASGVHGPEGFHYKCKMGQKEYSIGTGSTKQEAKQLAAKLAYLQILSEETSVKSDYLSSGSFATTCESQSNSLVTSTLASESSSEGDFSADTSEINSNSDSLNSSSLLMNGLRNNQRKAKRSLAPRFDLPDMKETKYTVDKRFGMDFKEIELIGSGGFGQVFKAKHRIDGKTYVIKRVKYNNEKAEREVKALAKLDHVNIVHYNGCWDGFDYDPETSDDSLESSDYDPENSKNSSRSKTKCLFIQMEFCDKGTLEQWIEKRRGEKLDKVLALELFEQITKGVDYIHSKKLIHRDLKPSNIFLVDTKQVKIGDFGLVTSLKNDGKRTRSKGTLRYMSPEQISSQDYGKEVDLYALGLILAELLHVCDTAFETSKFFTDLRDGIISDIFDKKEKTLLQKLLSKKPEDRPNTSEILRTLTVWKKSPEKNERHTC", "assay": "analytical ultracentrifugation", "conditions": "cited from earlier work"}, "[2]": {"molecular_target": "T1, PKR", "assay": "PKR autophosphorylation activation assay", "type": "biochemical", "conditions": "100 nM PKR, P50 buffer, 0.4 mM ATP, 20 min, 32 °C", "how_it_was_run": "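Autophosphorylation of 100 nM PKR with heparin oligosaccharide activators over a concentration range. P50 buffer: 20 mM Hepes pH 7.5, 50 mM KCl, 5 mM MgCl2, 0.1 mM TCEP. Reactions contained 0.4 mM ATP plus 2 μCi [γ-32P]ATP and ran 20 min at 32 °C. Background autophosphorylation without activator and a 40-bp dsRNA (100 nM) served as references.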"}, "[3]": {"molecular_target": "T1, PKR", "conditions": "cited from earlier work"}, "[4]": {"molecular_target": "T1, PKR", "type": "binding", "how_it_was_run": "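PKR was purified via heparin–Sepharose then hydroxyapatite and titrated into 15 nM BODIPY-labeled heparin oligosaccharides (dp2–dp8) in AU75 buffer, pH 7.5, 20 °C; NaCl was raised to 100 or 125 mM where noted. Excitation 488 nm and emission 515 nm, 6 nm bandwidths. Each point averages three 5-s background-corrected reads, with 5 min equilibration. Kd came from a hyperbolic fit, and fold-difference is the ratio of Kd values.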"}, "[5]": {"molecular_target": "T1, PKR", "assay": "Fluorescence anisotropy competition of bdp8 with unlabeled dp8", "type": "binding", "conditions": "competition of 500 nM bdp8 + 500 nM PKR with unlabeled ligand", "how_it_was_run": "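Unlabeled heparin oligosaccharide was titrated against 500 nM BODIPY-labeled oligosaccharide plus 500 nM PKR. Run in AU75 buffer (75 mM NaCl, 20 mM Hepes, 0.1 mM EDTA, 0.1 mM TCEP, pH 7.5) at 20 °C. Anisotropy read at excitation 488 nm and emission 515 nm, with 5 min equilibration between points. The competition curve was fitted to yield Kd, which sets the fixed β11 value.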"}, "[6]": {"molecular_target": "T1, PKR", "assay": "Sedimentation velocity", "type": "binding", "conditions": "for s(P2H2) / s(PH): uncorrected"}, "[7]": {"molecular_target": "the molecule itself", "assay": "sedimentation velocity analytical ultracentrifugation"}, "[8]": {"conditions": "Model A with L22 fixed equal to L20, SV"}}, "note": "Read-outs that look alike come from different tables or passages of the source."}
{"molecule": "PKR (from UniProt P19525)", "values": [{"measurement": "Kd", "setting": "[1]", "value": 500, "unit": "µM"}]}
{"molecule": "heparin hexasaccharide [dp6]", "values": [{"measurement": "Activation of PKR autophosphorylation", "setting": "[2]", "value": "stimulated"}, {"measurement": "Activation of PKR, relative activity in earlier studies", "setting": "[3]", "value": "considerably less active than dp8"}]}
{"molecule": "heparin disaccharide [dp2]", "values": [{"measurement": "Fold weaker binding affinity than dp8", "setting": "[4]", "value": "~150", "unit": "fold"}, {"measurement": "Kd", "setting": "[4]; BODIPY-labeled oligosaccharide, 75 mM NaCl", "value": "32.6 ± 7.4", "unit": "µM"}]}
{"molecule": "heparin octasaccharide [dp8]", "values": [{"measurement": "Activation of PKR autophosphorylation", "setting": "[2]", "value": "stimulated"}, {"measurement": "Kd", "setting": "[4]; 15 nM labeled heparin oligosaccharide, 75 mM NaCl, 20 °C, hyperbolic fit", "value": 0.224, "unit": "µM"}, {"measurement": "Kd", "setting": "[4]; 100 mM NaCl", "value": "2.61 ± 0.05", "unit": "µM"}, {"measurement": "Kd", "setting": "[4]; 125 mM NaCl", "value": "19 ± 1.9", "unit": "µM"}, {"measurement": "Kd", "setting": "[5]", "value": "0.262 ± 0.021", "unit": "µM"}, {"measurement": "Enhancement of PKR dimerization affinity", "setting": "[6]", "value": "about 4 fold"}, {"measurement": "g(s*) peak maximum", "setting": "[6]; 60 μM dp8, 2 μM PKR", "value": "~ 4.0 S"}, {"measurement": "g(s*) peak maximum", "setting": "[6]; 60 μM dp8, 16 μM PKR", "value": "about 4.4 S"}, {"measurement": "s(P2H2)", "setting": "[6]; [8]", "value": 6.21, "unit": "Svedbergs"}, {"measurement": "s(PH)", "setting": "[6]; [8]", "value": 4.14, "unit": "Svedbergs"}, {"measurement": "s(P2H2)", "setting": "[6]; Model A, SV", "value": 5.98, "unit": "Svedbergs"}, {"measurement": "s(PH)", "setting": "[6]; Model A, SV", "value": 3.98, "unit": "Svedbergs"}, {"measurement": "Frictional ratio f/f0 of PKR upon binding of dp8", "setting": "[6]; decrease from 1.56 for free PKR monomer", "value": 1.47}]}
{"molecule": "B1", "values": [{"measurement": "Kd", "setting": "[7]", "value": 404, "unit": "µM"}]}
